Measurements taken from ChEMBL document CHEMBL1145627, “E-ring-modified 7-oxyiminomethyl camptothecins: Synthesis and preliminary in vitro and in vivo biological evaluation” (Bioorg Med Chem Lett, 2008).
Each block holds one compound with its values, some of them ahead of it.

Columns and labels:
[1] = test system: NCI-H460; assay: Antiproliferative activity against human H460 cells after 1 hr of drug exposure measured after 72 hrs; format: functional, cell-based
How it was run: (§1)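 Growth inhibition after 1-h drug exposure; IC50 is the concentration giving 50% reduction of cell growth versus untreated controls. Values are means ± SD from at least three experiments.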

[2] = test system: HT-29; assay: Antiproliferative activity against human HT29 cells after 1 hr of drug exposure measured after 72 hrs; format: functional, cell-based; how it was run: as §1
[3] = test system: Mus musculus; assay: Toxicity in human MKN28 cells xenografted athymic mouse assessed as loss of body weight at 16 mg/kg, po administered in q4dx4 schedule; format: organism-based, MKN-28; parameters: dose 16 mg/kg, route oral; settings: in vivo
How it was run: (§2)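 Oral dosing on an intermittent q4dx4 schedule in mice bearing MKN-28 gastric carcinoma xenografts. Tumor volume inhibition % is relative to controls. Body weight loss % is the loss induced by drug treatment.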

[4] = test system: MKN-28; assay: Antitumor activity against human MKN28 cells xenografted athymic mouse assessed as inhibition of tumor volume at 16 mg/kg, po administered in q4dx4 schedule; format: functional
How it was run: (§3)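 Human tumor xenografts (CoBa colon, MKN-28 gastric, Panc-1 pancreatic) grown subcutaneously in mice. Drug given orally on an intermittent q4dx4 schedule. Read-out is % tumor volume inhibition in treated versus control mice. Complete responses were scored as tumor disappearance lasting at least ten days.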

[5] = test system: MKN-28; assay: Antitumor activity against human MKN28 cells xenografted athymic mouse assessed as inhibition of tumor volume at 4 mg/kg, po administered in q4dx4 schedule; format: functional; how it was run: as §3
[6] = test system: HT-29; assay: Antiproliferative activity against BCRP overexpressing mitoxantrone-resistant human HT29 cells after 1 hr of drug exposure measured after 72 hrs; format: functional, cell-based; how it was run: as §1
[7] = test system: MKN-28; assay: Antitumor activity against human MKN28 cells xenografted athymic mouse assessed as inhibition of tumor volume at 8 mg/kg, po administered in q4dx4 schedule; format: functional; how it was run: as §3
[8] = test system: Mus musculus; assay: Toxicity in human MKN28 cells xenografted athymic mouse assessed as survival at 16 mg/kg, po administered in q4dx4 schedule; format: organism-based, MKN-28; parameters: dose 16 mg/kg, route oral; settings: in vivo
How it was run: (§4)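 Mice carried subcutaneous human tumor xenografts (CoBa, MKN-28 or Panc-1). They were dosed orally on an intermittent q4dx4 schedule, which was also used to set the maximum tolerated dose. Toxicity was scored as lethal toxicity, given as dead/treated mice. Drug-induced % body weight loss was also recorded.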

[9] = test system: Mus musculus; assay: Toxicity in human MKN28 cells xenografted athymic mouse assessed as loss of body weight at 8 mg/kg, po administered in q4dx4 schedule; format: organism-based, MKN-28; parameters: dose 8 mg/kg, route oral; settings: in vivo; how it was run: as §2
[10] = test system: Mus musculus; assay: Toxicity in human MKN28 cells xenografted athymic mouse assessed as survival at 8 mg/kg, po administered in q4dx4 schedule; format: organism-based, MKN-28; parameters: dose 8 mg/kg, route oral; settings: in vivo; how it was run: as §4
[11] = test system: Mus musculus; assay: Toxicity in human MKN28 cells xenografted athymic mouse assessed as survival at 4 mg/kg, po administered in q4dx4 schedule; format: organism-based, MKN-28; parameters: dose 4 mg/kg, route oral; settings: in vivo; how it was run: as §4
[12] = test system: HT-29; assay: Resistant index, ratio of IC50 for BCRP overexpressing mitoxantrone-resistant human HT29 cells to IC50 for human HT29 cells; format: functional
How it was run: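 Resistance index in HT29/mit, the BCRP-overexpressing subline. IC50 values come from the 1-h exposure growth inhibition assay, as 50% growth reduction versus untreated controls.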

[13] = test system: Mus musculus; assay: Toxicity in human MKN28 cells xenografted athymic mouse assessed as loss of body weight at 4 mg/kg, po administered in q4dx4 schedule; format: organism-based, MKN-28; parameters: dose 4 mg/kg, route oral; settings: in vivo; how it was run: as §2
[14] = test system: NCI-H460; assay: Antiproliferative activity against human H460 cells after 2 hrs of drug exposure measured after 72 hrs; format: functional, cell-based
How it was run: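 Growth inhibition with IC50 taken after 2-h drug exposure, as the concentration giving 50% reduction of cell growth versus untreated controls.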

[15] = test system: Mus musculus; assay: Toxicity in human CoBa cells xenografted athymic mouse assessed as survival at 50 mg/kg, iv administered in q4dx4 schedule; format: organism-based; parameters: dose 50 mg/kg, route intravenous; settings: in vivo
[16] = Antitumor activity against human CoBa cells xenografted in athymic mouse assessed as inhibition of tumor volume at 50 mg/kg, iv administered in q4dx4 schedule
[17] = test system: PANC-1; assay: Antitumor activity against human Panc1 cells xenografted athymic mouse assessed as inhibition of tumor volume at 400 mg/kg, po administered in q4dx4 schedule; format: functional; how it was run: as §3
[18] = test system: Mus musculus; assay: Toxicity in human Panc1 cells xenografted athymic mouse assessed as survival at 400 mg/kg, po administered in q4dx4 schedule; format: organism-based, PANC-1; parameters: route oral; settings: in vivo; how it was run: as §4

SMILES: CCC1(O)CC(=O)OCc2c1cc1n(c2=O)Cc2c-1nc1ccccc1c2/C=N/OCc1ccccc1 (configuration not stated)
IC50 [1]: 15 nM
IC50 [2]: 17 nM
Activity [3]: 0%
LCK [4]: 0.2
inhibition in vivo at 16 mg/kg ([4]; Mus musculus, MKN-28): 47%
LCK [5]: 0
inhibition in vivo at 4 mg/kg ([5]; Mus musculus, MKN-28): 17%
IC50 [6]: 350 nM
LCK [7]: 0.4
inhibition in vivo at 8 mg/kg ([7]; Mus musculus, MKN-28): 60%
Activity [8]: Non-toxic
Activity [9]: 6%
Activity [10]: Non-toxic
Activity [11]: Non-toxic
Ratio IC50 [12]: 20
Activity [13]: 0%

SMILES: CC[C@@]1(O)C(=O)OCc2c1cc1n(c2=O)Cc2cc3ccccc3nc2-1 [CAMPTOTHECIN]
IC50 [1]: 180 nM
IC50 [2]: 3160 nM
IC50 [6]: 8810 nM
Ratio IC50 [12]: 2.8

SMILES: CC[C@@]1(O)OC(=O)c2c1cc1n(c2=O)Cc2c-1nc1ccccc1c2/C=N/OC(C)(C)C
Activity [15]: Non-toxic
LCK [16]: 1.1
LCK [17]: 1.6
Activity [18]: Non-toxic

Continued, in another order:

IC50 [2]: 1350 nM
SMILES: CC[C@@]1(O)C(=O)OCc2c1cc1n(c2=O)Cc2cc3c(CN(C)C)c(O)ccc3nc2-1 [TOPOTECAN]
IC50 [6]: 46300 nM
Ratio IC50 [12]: 34

IC50 [14]: > 200 nM
SMILES: CC[C@]1(O)CC(=O)OCc2c1cc1n(c2=O)Cc2c-1nc1ccccc1c2/C=N/OC(C)(C)C

IC50 [1]: 220 nM
IC50 [2]: 670 nM
SMILES: CCc1c2c(nc3ccc(O)cc13)-c1cc3c(c(=O)n1C2)COC(=O)[C@]3(O)CC [7-ETHYL-10-HYDROXYCAMPTOTHECIN]
IC50 [6]: 11500 nM
Ratio IC50 [12]: 17
